Measurements pooled from the literature.
F10 trypsin-like site: Coagulation factor X, trypsin-like site (F10, Homo sapiens, UniProt P00742)
Ntsr1: Neurotensin receptor type 1 (Ntsr1, Rattus norvegicus, UniProt P20789)
PCNA: Proliferating cell nuclear antigen (PCNA, Homo sapiens, UniProt P12004)
ADRB2: Beta-2 adrenergic receptor (ADRB2, Homo sapiens, UniProt P07550)

CC(C)(C)[C@H](NC(=O)[C@H](CCCNC(=N)N)NC(=O)Cc1ccc(CNC(=N)N)cc1)C(=O)N[C@@H](CCCNC(=N)N)C(=O)NCc1ccc(C(=N)N)cc1 — Ki (F10 trypsin-like site; enzyme activity, inhibitor; pH 8): 7.1 µM
COc1ccccc1-c1cc(C(=O)NC2(C(=O)O)CCCCC2)nn1-c1ccc(F)cc1 — Kb (Ntsr1; calcium signal, antagonist, fluorescence): > 10 µM
CC[C@H](C)[C@H](NC(=O)[C@H](CC(C)C)NC(=O)[C@H](CO)NC(=O)[C@H](CC(=O)O)NC(=O)[C@H](CCCCN)NC(=O)[C@H](CCCCN)NC(=O)CNC(=O)[C@H](Cc1c[nH]cn1)NC(=O)[C@@H](N)CCC(N)=O)C(=O)N[C@H](C(=O)N[C@@H](CC(=O)O)C(=O)N[C@@H](Cc1c[nH]cn1)C(=O)N[C@@H](Cc1ccccc1)C(=O)N[C@@H](CCSC)C(=O)N[C@@H](CCCNC(=N)N)C(=O)N[C@@H](CC(C)C)C(=O)N1CCC[C@H]1C(=O)N[C@@H](CCCCN)C(=O)N[C@@H](C)C(=O)O)[C@@H](C)O — Kd (PCNA; binding, ITC; pH 7.4): 4.55 µM
C[C@H](N)Cn1ncc2ccc3c(c21)CCCO3 — Ki (ADRB2; cell-free assay, radioligand): 0.48 µM
NCC(O)c1ccc(O)c(O)c1F (stereo not drawn) — Ki (ADRB2; ligand displacement, radioligand; cell membranes): 16 µM
FC(F)(F)c1ccc2c(c1)[C@@H]1CNC[C@H]2C1 — Ki (Neuronal acetylcholine receptor subunit alpha-7 (CHRNA7, Homo sapiens, UniProt P36544); cell-free assay): > 0.3 µM
COc1cc(N)c(Cl)cc1C(=O)NC1CN2CCC1CC2 (stereo not drawn) — IC50 (ADRB2; ligand displacement, radioligand; cell membranes): 244 µM
CC[C@H](C)[C@H](NC(=O)[C@H](CCCCN)NC(=O)[C@H](CO)NC(=O)[C@H](CC(=O)O)NC(=O)[C@H](CCCCN)NC(=O)[C@H](CCCCN)NC(=O)CNC(=O)[C@H](Cc1c[nH]cn1)NC(=O)[C@@H](N)CCC(N)=O)C(=O)N[C@H](C(=O)N[C@@H](CC(=O)O)C(=O)N[C@@H](Cc1c[nH]cn1)C(=O)N[C@@H](Cc1ccccc1)C(=O)N[C@@H](CCSC)C(=O)N[C@@H](CCCNC(=N)N)C(=O)N[C@@H](CC(C)C)C(=O)N1CCC[C@H]1C(=O)N[C@@H](CCCCN)C(=O)N[C@@H](C)C(=O)O)[C@@H](C)O — Kd (PCNA; binding, ITC; pH 7.4): 3.28 µM
CCc1c(C(=O)N[C@H](C(=O)O)C2CCCCC2)nn(-c2ccnc3cc(Cl)ccc23)c1-c1c(OC)cccc1OC — Kb (Ntsr1; calcium signal, antagonist, fluorescence): > 10 µM
CCC#CCOc1ccc(S(=O)(=O)CC2CS2)cc1 (racemic) — IC50 (72 kDa type IV collagenase (MMP2, Homo sapiens, UniProt P08253); enzyme activity, inhibitor, fluorescence): 14 µM
CC[C@H](C)[C@H](NC(=O)[C@H](CCCCN)NC(=O)[C@H](CO)NC(=O)[C@H](CC(=O)O)NC(=O)[C@H](CCCCN)NC(=O)[C@H](CCCCN)NC(=O)CNC(=O)[C@H](Cc1c[nH]cn1)NC(=O)[C@@H](N)CCC(N)=O)C(=O)N[C@H](C(=O)N[C@@H](C)C(=O)N[C@@H](Cc1c[nH]cn1)C(=O)N[C@@H](Cc1ccccc1)C(=O)N[C@@H](CCSC)C(=O)N[C@@H](CCCNC(=N)N)C(=O)N[C@@H](CC(C)C)C(=O)N1CCC[C@H]1C(=O)N[C@@H](CCCCN)C(=O)N[C@@H](C)C(=O)O)[C@@H](C)O — Kd (PCNA; binding, ITC; pH 7.4): 8.67 µM
c1ccc2c(c1)ccc1ccc3ccccc3c12 — Kd (Cytochrome P450 1B1 (CYP1B1, Homo sapiens, UniProt Q16678); binding, absorbance; pH 7.4): 2.5 µM
CC[C@H](C)[C@H](NC(=O)[C@H](CCCCN)NC(=O)[C@H](CO)NC(=O)[C@H](CC(=O)O)NC(=O)[C@H](CCCCN)NC(=O)[C@H](CCCCN)NC(=O)CNC(=O)[C@H](Cc1c[nH]cn1)NC(=O)[C@@H](N)CCC(N)=O)C(=O)N[C@H](C(=O)N[C@@H](CC(=O)O)C(=O)N[C@@H](Cc1c[nH]cn1)C(=O)N[C@@H](Cc1ccccc1)C(=O)N[C@@H](CCSC)C(=O)N[C@@H](C)C(=O)N[C@@H](CC(C)C)C(=O)N1CCC[C@H]1C(=O)N[C@@H](CCCCN)C(=O)N[C@@H](C)C(=O)O)[C@@H](C)O — Kd (PCNA; binding, ITC; pH 7.4): 4.27 µM
COc1cccc2c1C(=O)c1c(O)c3c(c(O)c1C2=O)C[C@@](O)(C(=O)CO)C[C@@H]3O[C@H]1C[C@H](N)[C@H](O)[C@H](C)O1 — Ki (Ileal sodium/bile acid cotransporter (SLC10A2, Homo sapiens, UniProt Q12908); transporter uptake, inhibitor): 101 µM
CC(C)(C)[C@H](NC(=O)[C@H](CCONC(=N)N)NC(=O)Cc1ccc(CN)cc1)C(=O)N[C@@H](CCONC(=N)N)C(=O)NCc1ccc(C(=N)N)cc1 — Ki (F10 trypsin-like site; enzyme activity, inhibitor; pH 8): 47 µM
NCC(O)c1cc(O)c(O)cc1F (stereo not drawn) — Ki (Beta-2 adrenergic receptor (ADRB2, Homo sapiens, UniProt P07550, D192G/F193V); ligand displacement, radioligand; cell membranes): > 2000 µM
O=C(N[C@H]1COC(=O)[C@@H](NC(=O)c2cccc(O)c2[O-])COC(=O)[C@@H](NC(=O)c2cccc(O)c2[O-])COC1=O)c1cccc(O)c1[O-].[Fe+3] — Kd (Neutrophil gelatinase-associated lipocalin (LCN2, Homo sapiens, UniProt P80188, C107S); binding, fluorescence; pH 7.4): 0.00041 µM
CCOC(=O)C(CC)(CCCSCCOCCOCCNc1ccc([N+](=O)[O-])c2nonc12)NC(=O)c1ccc(C2CC2)c(Cc2ccc(F)cc2)n1 (racemic) — EC50 (Cannabinoid receptor 2 (CNR2, Homo sapiens, UniProt P34972); cAMP, agonist): 0.0047 µM
